The record followed here is ChEMBL document CHEMBL3244318, “Prostaglandins and congeners. 14. Synthesis and bronchodilator activity of dl-16,16-trimethyleneprostaglandins” (1977).

For assay [1], the system named is Cavia porcellus. Description: Bronchodilatory activity in iv dosed Hartley guinea pig assessed as inhibition of histamine-induced constriction compound of total 3 to 4 doses at 15 mins interval starting first dose 2 mins post challenge. The class given is functional. Summed up: (§1)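 Ventilated, curarized guinea pigs received repeated 12-s IV spasmogen injections every 5 min, tuned to a 20-50 cm water rise in tracheal pressure. Three or four logarithmically spaced IV doses were given over 1 min, at 15-min intervals, with at least four animals per spasmogen. ED50 is the dose giving -50% spasm variation, taken from a semilog regression. When -50% was not reached, ED50 is reported as greater than the top dose.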

Assay [2] has as its system Cavia porcellus. Description: Bronchodilatory activity in iv dosed Hartley guinea pig assessed as inhibition of serotonin-induced constriction compound of total 3 to 4 doses at 15 mins interval starting first dose 2 mins post challenge. Format: functional. The method, boiled down:
as §1

Assay [3] deals with Cavia porcellus. Nature of the assay: Bronchodilatory activity in iv dosed Hartley guinea pig assessed as inhibition of acetylcholine-induced constriction compound of total 3 to 4 doses at 15 mins interval starting first dose 2 mins post challenge. The class given is functional. Summed up: as §1
For assay [4], the system named is Cavia porcellus. Nature of the assay: Bronchodilatory activity in iv dosed Hartley guinea pig assessed as inhibition of acetylcholine-induced constriction at 3.2 mg/kg, iv of total 3 to 4 doses at 15 mins interval starting 2 mins post challenge. The class given is functional. The method, boiled down:
(§2)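 Artificially ventilated, curarized guinea pigs. Spasmogen was given IV in 12-s injections every 5 min, adjusted to raise tracheal pressure by 20-50 cm water. After three similar control spasms, drug was infused IV over 1 min. Sodium salts were given in water and esters in 10% aqueous ethanol. Read-out was % variation of spasm amplitude versus control, in at least four animals per spasmogen.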

In assay [5] the test system is Cavia porcellus. Description: Bronchodilatory activity in iv dosed Hartley guinea pig assessed as inhibition of histamine-induced constriction at 3.2 mg/kg, iv of total 3 to 4 doses at 15 mins interval starting 2 mins post challenge. The class given is functional. The method, boiled down: as §2
Assay [6] deals with Cavia porcellus. Nature of the assay: Bronchodilatory activity in iv dosed Hartley guinea pig assessed as inhibition of serotonin-induced constriction at 3.2 mg/kg, iv of total 3 to 4 doses at 15 mins interval starting 2 mins post challenge. Format: functional. Summed up:
as §2

The test system of another assay is Canis familiaris. Description: Bronchodilatory activity in anesthetized dog assessed as inhibition of pilocarpine-induced bronchospasms compound administered through aerosol 15 mins post challenge measured up to 1 hr. The settings on record: Canis lupus familiaris. The class given is functional, organism-based.
Where [7] appears, read: Cavia porcellus, Hartley, iv, read-out: ED50.

The structures appear in SMILES notation. Active and inactive are the calls of the source. The calls are words filed in the database; no cut-off is given here.

For orientation: ED50 means the dose that gives a 50% effect, or the effect in half of the subjects. Take `CCCCC1([C@H](O)/C=C/C2CCC(=O)[C@@H]2CCCCCCC(=O)OCC)CCC1` (mixture of isomers): the results for the ED50 in the assay with Cavia porcellus [1] (setting [7]) and in the assay with Cavia porcellus [2] were 15.1 µg/kg and 409 µg/kg, respectively.

`CCCCC1([C@@H](O)/C=C/C2CCC(=O)[C@@H]2CCCCCCC(=O)OCC)CCC1` (mixture of isomers): the ED50 in the assay with Cavia porcellus [1] (setting [7]) amounted to 32 µg/kg; in the assay on Cavia porcellus [3] (setting [7]) it was 2.06 µg/kg.

For `CCCCC1([C@H](O)/C=C/C2CCC(=O)[C@@H]2CCCCCCC(=O)O)CCC1` (mixture of isomers), the ED50 came out at 2.4 µg/kg in the assay with Cavia porcellus [1] (setting [7]) and 47.8 µg/kg with Cavia porcellus [3] (Cavia porcellus, Hartley, iv).

Usually inhibition in vivo stands for the relative decrease from the control value, in per cent. With `CCCCC1([C@@H](O)/C=C/C2CCC(=O)[C@@H]2CCCCCCC(=O)O)CCC1` (mixture of isomers), the ED50 in the assay with Cavia porcellus [1] (setting [7]) stood at 13.9 µg/kg; with Cavia porcellus [2], 20.3 µg/kg. In addition, the inhibition in vivo at 3.2 mg/kg in the assay with Cavia porcellus [4] is under 50%.

On to `CCCCC1([C@H](O)/C=C/C2CCC(=O)[C@@H]2C/C=C\CCCC(=O)O)CCC1` (mixture of isomers), for which the median effective dose (ED50) with Cavia porcellus [1] (setting [7]) is 2.2 µg/kg; in the assay with Cavia porcellus [3] (setting [7]) it was 24.2 µg/kg; with Cavia porcellus [2] it was 7.67 µg/kg.

Regarding `CCCCC1([C@@H](O)/C=C/C2CCC(=O)[C@@H]2C/C=C\CCCC(=O)O)CCC1` (mixture of isomers), the inhibition in vivo at 3.2 mg/kg in the assay on Cavia porcellus [4] and with Cavia porcellus [5] was under 50% in each case.

With `CCCCC1([C@H](O)/C=C/C2CCC(=O)[C@@H]2CCCCCC(=O)OCC)CCC1` (mixture of isomers), the inhibition in vivo at 3.2 mg/kg in the assay on Cavia porcellus [4], in the assay with Cavia porcellus [6] and with Cavia porcellus [5] was under 50% each time.

With `CCCCC1([C@H](O)/C=C/C2CCC(=O)[C@@H]2C/C=C\CCCC(=O)OCC)CCC1` (mixture of isomers), the figures for the ED50 with Cavia porcellus [1] (setting [7]) and in the assay on Cavia porcellus [2] were 221 µg/kg and 135 µg/kg, respectively.

Consider `CCCCC1([C@@H](O)/C=C/C2CCC(=O)[C@@H]2C/C=C\CCCC(=O)OCC)CCC1` (mixture of isomers), for which the inhibition in vivo at 3.2 mg/kg in the assay with Cavia porcellus [4], in the assay on Cavia porcellus [6] and with Cavia porcellus [5] was under 50% in each case.

As to `CCCCC1([C@H](O)/C=C/C2CCC(=O)[C@@H]2CCCCCC(=O)O)CCC1` (mixture of isomers), the ED50 in the assay with Cavia porcellus [1] (setting [7]) was 32 µg/kg; in the assay on Cavia porcellus [3] (setting [7]), 320 µg/kg; with Cavia porcellus [2] it was 32 µg/kg.

Turning to `CCCCC1([C@H](O)/C=C/C2CCC(=O)[C@@H]2CCCCCCCC(=O)OCC)CCC1` (mixture of isomers), the inhibition in vivo at 3.2 mg/kg in the assay with Cavia porcellus [4], in the assay with Cavia porcellus [6] and with Cavia porcellus [5] was under 50% each time.

Regarding `CCCCC1([C@@H](O)/C=C/C2CCC(=O)[C@@H]2CCCCCCCC(=O)OCC)CCC1` (mixture of isomers), the inhibition in vivo at 3.2 mg/kg in the assay with Cavia porcellus [4], with Cavia porcellus [6] and in the assay on Cavia porcellus [5] was under 50% each time.

For the compound `CCCCC1([C@H](O)/C=C/C2CCC(=O)[C@@H]2CCCCCCCC(=O)O)CCC1` (mixture of isomers), the inhibition in vivo at 3.2 mg/kg in the assay on Cavia porcellus [4], in the assay on Cavia porcellus [6] and in the assay with Cavia porcellus [5] was under 50% throughout.

In the case of `CCCCC1([C@@H](O)/C=C/C2CCC(=O)[C@@H]2CCCCCCCC(=O)O)CCC1` (mixture of isomers), the inhibition in vivo at 3.2 mg/kg in the assay on Cavia porcellus [4], with Cavia porcellus [6] and in the assay with Cavia porcellus [5] was under 50% throughout.

Regarding `CCCCC1([C@H](O)/C=C/C2CCC(=O)[C@@H]2CCCCCCCCC(=O)OCC)CCC1` (mixture of isomers), the median effective dose (ED50) with Cavia porcellus [1] (setting [7]) worked out at 6210 µg/kg; in the assay with Cavia porcellus [2], 4380 µg/kg. Besides, the inhibition in vivo at 3.2 mg/kg with Cavia porcellus [4] is under 50%.

On to `CCCCC1([C@@H](O)/C=C/C2CCC(=O)[C@@H]2CCCCCCCCC(=O)OCC)CCC1` (mixture of isomers), for which the inhibition in vivo at 3.2 mg/kg in the assay on Cavia porcellus [4], in the assay with Cavia porcellus [6] and with Cavia porcellus [5] was under 50% each time.

Consider `CCCCC1([C@H](O)/C=C/C2CCC(=O)[C@@H]2CCCCCCCCC(=O)O)CCC1` (mixture of isomers), for which the inhibition in vivo at 3.2 mg/kg with Cavia porcellus [4], with Cavia porcellus [6] and with Cavia porcellus [5] was under 50% in each case.

As for `CCCCC1([C@@H](O)/C=C/C2CCC(=O)[C@@H]2CCCCCCCCC(=O)O)CCC1` (mixture of isomers), the inhibition in vivo at 3.2 mg/kg with Cavia porcellus [4], with Cavia porcellus [6] and with Cavia porcellus [5] was under 50% in each case.

Consider `CCCCC1([C@H](O)/C=C/C2CCC(=O)[C@@H]2CCCCC(C)(C)CC(=O)OCC)CCC1` (mixture of isomers), for which the inhibition in vivo at 3.2 mg/kg in the assay on Cavia porcellus [4], in the assay with Cavia porcellus [6] and with Cavia porcellus [5] was under 50% in each case.

For `CCCCC1([C@@H](O)/C=C/C2CCC(=O)[C@@H]2CCCCC(C)(C)CC(=O)OCC)CCC1` (mixture of isomers), the inhibition in vivo at 3.2 mg/kg in the assay on Cavia porcellus [4], in the assay with Cavia porcellus [6] and in the assay on Cavia porcellus [5] was under 50% throughout.

With `CCCCC1([C@H](O)/C=C/C2CCC(=O)[C@@H]2CCCCC(C)(C)CC(=O)O)CCC1` (mixture of isomers), the inhibition in vivo at 3.2 mg/kg in the assay on Cavia porcellus [4], with Cavia porcellus [6] and in the assay on Cavia porcellus [5] was under 50% each time.

As for `CCCCC1([C@@H](O)/C=C/C2CCC(=O)[C@@H]2CCCCC(C)(C)CC(=O)O)CCC1` (mixture of isomers), the inhibition in vivo at 3.2 mg/kg in the assay with Cavia porcellus [4], in the assay on Cavia porcellus [6] and in the assay with Cavia porcellus [5] was under 50% in each case.

With `CCCCC1([C@H](O)/C=C/C2CCC(=O)[C@@H]2CCCCSCC(=O)OCC)CCC1` (mixture of isomers), the median effective dose (ED50) came to 30 µg/kg with Cavia porcellus [1] (setting [7]), 909 µg/kg in the assay with Cavia porcellus [3] (setting [7]) and 300 µg/kg with Cavia porcellus [2].

Take `CCCCC1([C@@H](O)/C=C/C2CCC(=O)[C@@H]2CCCCSCC(=O)OCC)CCC1` (mixture of isomers): the ED50 with Cavia porcellus [1] (setting [7]) was over 672 µg/kg. The inhibition in vivo at 3.2 mg/kg in the assay on Cavia porcellus [4] and in the assay with Cavia porcellus [6] was under 50% each time.

Take `CCCCC1([C@H](O)/C=C/C2CCC(=O)[C@@H]2CCCCSCC(=O)O)CCC1` (mixture of isomers): the ED50 in the assay on Cavia porcellus [1] (setting [7]) amounted to 91.2 µg/kg; with Cavia porcellus [2], 171 µg/kg. The inhibition in vivo at 3.2 mg/kg in the assay on Cavia porcellus [4] was under 50%.

As for `CCCCC1([C@@H](O)/C=C/C2CCC(=O)[C@@H]2CCCCSCC(=O)O)CCC1` (mixture of isomers), the ED50 in the assay with Cavia porcellus [1] (setting [7]) worked out at 606 µg/kg. Besides, the inhibition in vivo at 3.2 mg/kg in the assay with Cavia porcellus [4] and in the assay on Cavia porcellus [6] was under 50% in each case.

Turning to `CCCCC1([C@H](O)/C=C/C2[C@H](O)CC(=O)[C@@H]2CCCCCCC(=O)O)CCC1` (mixture of isomers), in the assay on Canis familiaris, the inhibition entry is “Active”. The ED50 came to 0.555 µg/kg in the assay on Cavia porcellus [1], 1.45 µg/kg in the assay on Cavia porcellus [3] (setting [7]) and 1.26 µg/kg in the assay on Cavia porcellus [2].

Turning to `CCCCC1([C@@H](O)/C=C/C2[C@H](O)CC(=O)[C@@H]2CCCCCCC(=O)O)CCC1` (mixture of isomers), the inhibition result in the assay on Canis familiaris was “Active”. For the same compound, the ED50 in the assay on Cavia porcellus [1] (setting [7]) is 17 µg/kg; with Cavia porcellus [3] (setting [7]) it was 30 µg/kg; in the assay with Cavia porcellus [2] it was 43.9 µg/kg.

As to `CCCCC1([C@H](O)/C=C/C2[C@H](O)CC(=O)[C@@H]2C/C=C\CCCC(=O)O)CCC1` (mixture of isomers), the 50% effective dose (ED50) in the assay on Cavia porcellus [1] (setting [7]) amounted to 1.54 µg/kg; in the assay on Cavia porcellus [3] (setting [7]), 1.06 µg/kg; in the assay with Cavia porcellus [2], 2.51 µg/kg.

For `CCCCC1([C@@H](O)/C=C/C2[C@H](O)CC(=O)[C@@H]2C/C=C\CCCC(=O)O)CCC1` (mixture of isomers), the ED50 with Cavia porcellus [1] (setting [7]) was found to be 48.4 µg/kg; with Cavia porcellus [3] (setting [7]) it was 32 µg/kg; with Cavia porcellus [2], 305 µg/kg.

Regarding `CCCC1([C@H](O)/C=C/C2[C@H](O)CC(=O)[C@@H]2C/C=C\CCCC(=O)O)CCC1` (mixture of isomers), the ED50 in the assay on Cavia porcellus [1] was 0.0979 µg/kg; in the assay with Cavia porcellus [3] (setting [7]), 3 µg/kg; in the assay on Cavia porcellus [2], 3 µg/kg.

Take `CCCC1([C@@H](O)/C=C/C2[C@H](O)CC(=O)[C@@H]2C/C=C\CCCC(=O)O)CCC1` (mixture of isomers): the ED50 in the assay with Cavia porcellus [1] (setting [7]) was 46.7 µg/kg; with Cavia porcellus [2], 265 µg/kg. For the same compound, the inhibition in vivo at 3.2 mg/kg in the assay on Cavia porcellus [4] is under 50%.

On to `CCCCC[C@H](O)/C=C/[C@H]1[C@H](O)CC(=O)[C@@H]1CCCCCCC(=O)O` [ALPROSTADIL], for which the inhibition result in the assay on Canis familiaris was “Active”. Moreover, the figures for the ED50 in the assay on Cavia porcellus [1] (setting [7]), in the assay on Cavia porcellus [3] and in the assay with Cavia porcellus [2] were 0.7 µg/kg, 3.3 µg/kg and 1.07 µg/kg, respectively.
